CHOP inh: blocks CHOP induction under ER stress | CHO-K1 CHOP-promoter luciferase, tunicamycin-induced, 15-18 h | inhibition, % at 10 µM | actives 3.8% (n = 220,000) | AID 2732;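 active = compounds that reduced the stress-induced luciferase reporter signal by more than about 70% of percent inhibition, limit read from the data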;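 also: 0% = tunicamycin plus vehicle and 100% = wells without tunicamycin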
V-ATPase pH: regulators of yeast V-ATPase proton transport | S. cerevisiae, pHLuorin cytosolic pH fluorescence | response, % at 10 µM | actives 0.37% (n = 350,000); in the data active = response mostly above about 7.3%, no sharp cut-off; inactive = mostly below about 5.4%; also: actives read high
UPR XBP1 act: activators of adaptive arm of unfolded protein response (XBP1). CHO-XBP1 luciferase reporter, IRE1-XBP1 UPR activation, luminescence; percent of tunicamycin response, DMSO as zero. activation, % at 20 µM. actives 0.33% (n = 330,000);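 active = versus positive control, 20 µM dose yields 30% or more activation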;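 also: 100% = tunicamycin at 10 µg/mL and 0% = DMSO only wells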
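Material: CHO-XBP1 cells stably carrying IRE1-XBP1-driven luciferase reporter | Medium: F12 with 10% serum | Compound dosing: 20 µM single concentration, DMSO 1% | Incubation: Overnight seeding at 37 °C, 6 h compound treatment at 37 °C | Detection: Steady-Glo luminescence read | Read-out basis: % activation of reporter signal versus tunicamycin and DMSO controls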
CHOP UPR activ: apoptotic UPR (CHOP) activation; actives 0.34% (n = 330,000); CHO-CHOP luciferase reporter, luminescence; percent of tunicamycin response over DMSO baseline; activation, % at 10 µM;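 active = at 10 µM dose, activation of 40% or more, normalized to positive control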;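 also: 100% = tunicamycin at 10 µg/mL and 0% = DMSO alone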
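assay system = CHO CHOP reporter cells | amount = 500 CHO-CHOP cells per well | buffer or medium = F12 with 10% FBS | incubation = 16-18 h cell attachment, then 6 h compound exposure, 37 °C | detection = luminescence read with Steady-Glo | read-out = percent activation relative to tunicamycin control | controls = tunicamycin high control, DMSO low control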
TbMetRS inhib: blocks T. brucei methionyl-tRNA synthetase activity | purified T. brucei MetRS, ATP depletion, Kinase-Glo luminescence | inhibition, % at 11.9 µM | actives 0.4% (n = 360,000);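 active = inhibition above a per-plate cutoff of the control wells' mean inhibition plus 3 SD, cut at about 5.5% in these data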;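 also: 0% = DMSO wells median and 100% = median of wells with control inhibitor compound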
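Dosing: 11.9 µM single point; system: parasite MetRS enzyme; technique: luminescence of leftover ATP; times: 15 min enzyme-compound preincubation, 2 h reaction, 10 min detection, 25 °C; replicates: each compound tested once; read-out basis: percent inhibition relative to median high and low control wells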
The depositor's hits bear a star; · = not tested or not shown; ! = repeats disagree. Shown is part of a subset that was picked to be rich in hits.

SMILES	CHOP inh	V-ATPase pH	UPR XBP1 act	CHOP UPR activ	TbMetRS inhib
CCOc1ccc(N(CC(=O)Nc2ccc(OC)cc2)C2=NC3CS(=O)(=O)CC3S2)cc1 (stereo not drawn)	·	-0.8	-2.2	-0.4	-0.9
O=C1CC(SC(=S)C2CCCC2=O)C(=O)N1 (stereo not drawn)	·	-1.7	·	·	-0.3
c1ccc(Cc2nnc3sc(-c4ccncc4)nn23)cc1	38.0	0.8	-2.8	0.0	0.2
CCOc1cc(S(=O)(=O)n2cc(-c3ccc(F)cc3)c(N)n2)cc(OCC)c1OCC	74.1*	0.0	-3.1	-4.5	-0.7
COc1ccc(/C=C2\SC(=O)N(CCC(=O)Nc3ccccc3)C2=O)cc1OC	43.6	2.3	22.3	5.4	0.3
O=C(Nc1cccc(C(F)(F)F)c1)c1cc2ncc(Br)cn2n1	78.8*	0.1	-2.5	-0.8	-0.8
COc1cc(/C=N\Nc2ccc([N+](=O)[O-])cc2)ccc1OCC(=O)Nc1ccc(C)c(C)c1	78.0*	-2.7	·	·	-0.3
COc1ccc(C)cc1NC(=O)CN1CCN(CC(=O)Nc2ccccc2F)CC1	79.5*	-5.6	-6.0	-0.4	-1.0
Cc1ccc(-c2csc3ncn(-n4c(C)ccc4C)c(=O)c23)o1	79.2*	-2.2	-9.5	-0.8	0.8
CC(=O)n1cc(N(C(=O)CCl)c2ccccc2)c2ccccc21	107.0*	-1.1	-7.0	-3.5	-0.4
Cc1ccc(NC(=O)CSc2nnnn2-c2cccnc2)c(C)c1	·	-5.3	-1.9	2.2	-0.5
Cc1ccc2nc(-c3ccccn3)c(N)n2c1	·	·	·	·	-1.7
Cc1ccc(-c2nnc(SCC(=O)N/N=C/c3ccc(C)s3)n2-c2ccc(C)cc2)cc1	74.6*	-1.0	-1.8	0.6	0.1
CCc1ccc(NC(=O)CSC2=C(C#N)C(c3ccco3)C3=C(CCCC3=O)N2)cc1 (stereo not drawn)	26.3	4.2	-4.6	-0.8	-0.7
Fc1ccccc1/C=N/Nc1ncnc2ccccc12	-16.7	-1.4	-1.6	4.4	-0.4
O=c1[nH]c(CN(CCO)CCO)nc2c1C1(CCCCC1)Cc1ccccc1-2	18.8	5.3	2.5	-0.4	-0.7
S=C1Cc2ccccc2N1	107.1*	-1.7	·	·	-0.4
CCCCn1c(N)c(N(CC(C)C)C(=O)c2ccc(S(=O)(=O)N3CCCCCC3)cc2)c(=O)[nH]c1=O	·	8.7	-0.1	-0.3	-0.2
CCOC(=O)COc1ccc2ccccc2c1/C=C/[N+](=O)[O-]	109.4*	-1.9	·	·	-0.1
Cc1ccc2[nH]c(=O)cc(C(=O)OCC(=O)c3ccc(F)cc3)c2c1	77.0*	-0.6	0.8	-0.4	0.1
CC(C)c1ccc(N(C(=O)c2ccco2)C(C(=O)NC2CCCC2)c2ccncc2)cc1 (stereo not drawn)	·	13.7*	0.2	5.8	-0.9
CCc1nc2ccccc2c(C(=O)OCC(=O)Nc2ccc(S(=O)(=O)N3CCOCC3)cc2)c1C	74.4*	0.5	-2.4	-1.0	-0.8
Cc1ccc(OCCn2c(C)nc3ccccc32)cc1	·	11.2	-0.2	-0.3	-0.4
FC(F)(F)c1cc(-c2ccccc2)nc(NCc2cccs2)n1	75.2*	-3.2	-1.5	1.3	-0.8
COc1ccc(N(C(=O)CCl)C(C(=O)NC2CCCCC2)c2cccnc2)cc1 (stereo not drawn)	-1.1	15.1*	-0.8	24.9	0.0
SMILES	CHOP inh	V-ATPase pH	UPR XBP1 act	CHOP UPR activ	TbMetRS inhib
O=C(COC(=O)C12CC3CC(CC(C3)C1)C2)Nc1nc2c(F)c(F)c(F)cc2s1	94.6*	-0.4	-3.7	-0.1	-0.6
Cc1ccc(SC(C)c2nc(-c3ccccc3)no2)cc1 (stereo not drawn)	72.4*	3.4	-1.2	0.8	-1.2
CC(C)OC(=O)c1cc2c(ccn2C)n1CC(=O)N1CCC(Cc2ccccc2)CC1	70.2*	-1.5	-0.6	-0.8	0.2
CCCCNC(=O)CCn1c(=O)c2ccccc2n(Cc2ccc(Cl)cc2)c1=O	87.4*	-0.8	4.3	0.2	-0.2
CSC(=Nc1ccccc1)C(C#N)c1nc2ccccc2[nH]1 (stereo not drawn)	82.0*	1.4	8.5	2.8	1.0
CC(C)C(NC(=O)/C=C/c1cccc([N+](=O)[O-])c1)C(C)C	23.7	0.7	-2.8	-2.0	-0.3
Cc1ccc(Cl)cc1N1CCN(C(=O)c2cn(C)c(=O)c3c2c2ccccc2n3C)CC1	78.7*	-2.7	2.8	1.2	-0.3
Cc1cc(C)c(C)c(C(=O)CSc2nnc(-c3ccc4[nH]c(C)c(C)c4c3)o2)c1C	70.9*	1.6	-1.5	-0.6	-0.3
Cc1cccc(NC(=O)c2nc[nH]c2C(=O)N2CCc3ccccc3C2)c1	·	1.1	-2.3	0.0	0.5
CCOC(=O)/C(C#N)=C/c1ccc(OCC(=O)Nc2ccc(C)c(C)c2)c(OC)c1	39.9	-4.0	-1.6	4.6	-0.3
CCNC(=O)C1CCCN(C(=O)c2cnc3ccccc3n2)CC1 (stereo not drawn)	·	·	·	·	0.6
COc1ccccc1CNC(=O)CNC(=O)[C@@H]1Cc2ccccc2CN1	·	-1.8	-5.2	0.0	-0.1
COc1ccc(-c2cc(C(F)(F)F)nc(SCC(=O)NCc3cccs3)n2)cc1	70.3*	-2.1	0.4	-1.5	-0.9
COc1ccc(S(=O)(=O)N(C)CC(=O)Nc2ccc(C(F)(F)F)cc2)cc1Cl	80.8*	1.5	-0.7	-0.9	-0.5
c1csc(C(c2nnnn2C2CCCCC2)N2CCCC3(CCCCC3)C2)c1 (stereo not drawn)	81.8*	0.8	2.9	7.3	0.7
Cc1ccc(C(=O)c2oc3ccccc3c2NC(=O)c2cc(-c3cc(C)ccc3O)n[nH]2)cc1	71.1*	-2.4	60.4*	10.1	-0.4
CC1(C(=O)NCc2cccs2)Cc2c(-c3ccc4c(c3)OCO4)ccnc2O1 (stereo not drawn)	·	·	·	·	0.0
CCOc1ccc(/C=C2/SC(=S)N(CCC(=O)Nc3ccc(C(=O)O)cc3)C2=O)cc1	·	-0.7	0.7	4.1	-0.1
O=C(Nc1ccc(Cl)cc1)C1C2C=CC3(O2)C1C(=O)N(CCCN1CCCCC1)C3C(=O)NC1CCCCC1 (stereo not drawn)	·	-0.1	-2.1	-0.1	0.1
Cc1cccc(-c2nc(=S)c3c(o2)CCCC3)c1	76.6*	-3.4	0.9	4.9	-1.3
Cc1cccc(C(=Cc2ccc([N+](=O)[O-])cc2)C(=O)O)c1	·	-0.1	·	·	-0.2
Cc1ccc(C(=O)OCn2ncc(Cl)c(Cl)c2=O)cc1	106.6*	1.5	-7.2	-10.9	-0.8
Cc1onc(-c2c(Cl)cccc2Cl)c1C(=O)n1nnc2ccccc21	95.7*	·	-3.0	3.1	·
O=c1cc(N2CCN(c3ccc(F)cc3)CC2)[nH]c(=O)n1C1CCCCC1	72.3*	-5.6	-2.9	-3.2	0.1
CCOC(=O)N1CCC(NC(=O)C2CCCN(Cc3nc(-c4cccc(Cl)c4)oc3C)C2)CC1 (stereo not drawn)	84.7*	0.4	-4.1	8.4	-0.2
CCCCOc1ccc(S(=O)(=O)N2CCCCCC2)cc1	91.0*	-2.8	-0.7	0.4	-0.4
